Measurements from ChEMBL document CHEMBL1671684, “In vitro resistance profile of the hepatitis C virus NS3/4A protease inhibitor TMC435” (Antimicrob Agents Chemother, 2010).
Active and inactive are the calls of the source. The calls are words filed in the database; no cut-off is given here.

Assays:
Hepatitis C virus [1] = assay: Antiviral activity against Hepatitis C virus subtype 1b infected in HuH7 cells after 72 hrs by luciferase reporter gene assay; conditions: genotype 1b, Huh-7, 72 h
Hepatitis C virus [2] = assay: Antiviral activity against Hepatitis C virus infected in HuH7 cells assessed as cell viability at 2.5 times EC50 after 2 to 3 weeks by neutral red assay in presence of 1,000 ug/ml G418; type: functional, organism-based; conditions: Hepacivirus hominis; Huh-7
Method in brief: (§1)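 Huh7-Luc genotype 1b (con1, clone ET) replicon cells, 20,000 per 10-cm dish in DMEM with 1,000 μg/ml G418. Cells got one inhibitor or a two-inhibitor combination, dosed as multiples of each inhibitor's EC50 from a genotype 1b luciferase replicon assay. Held at 37°C, 5% CO2, with medium plus compound refreshed twice weekly. After 2–3 weeks, surviving colonies were stained with neutral red and counted. Three independent experiments.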

Hepatitis C virus [3] = assay: Antiviral activity against Hepatitis C virus infected in HuH7 cells assessed as cell viability at 10 times EC50 after 2 to 3 weeks by neutral red assay in presence of 1,000 ug/ml G418; type: functional, organism-based; conditions: Hepacivirus hominis; Huh-7; method in brief: as §1
Hepatitis C virus [4] = assay: Antiviral activity against Hepatitis C virus subtype 2a JFH1 infected in HuH7.5 cells assessed as viral RNA replication after initial decline at 4000 nM after 3 days by TaqMan RT-PCR; type: functional, organism-based; conditions: Hepacivirus hominis
Hepatitis C virus [5] = assay: Antiviral activity against Hepatitis C virus subtype 2a JFH1 infected in HuH7.5 cells assessed as delay in occurrence of the viral-induced CPE at 500 nM after 3 days by luciferase reporter assay; type: functional, organism-based; conditions: Hepacivirus hominis
[6] = Inhibition of Hepatitis C virus subtype 1a NS3/4A protease
[7] = Inhibition of Hepatitis C virus subtype 4a NS3/4A protease

Structure (SMILES): COc1ccc2c(O[C@@H]3C[C@H]4C(=O)N[C@]5(C(=O)NS(=O)(=O)C6CC6)C[C@H]5/C=C\CCCCN(C)C(=O)[C@@H]4C3)cc(-c3nc(C(C)C)cs3)nc2c1C [SIMEPREVIR]
- EC50 (Hepatitis C virus [1]): 8 nM
- inhibition (Hepatitis C virus [2]): inactive
- inhibition (Hepatitis C virus [3]): inactive
- inhibition (Hepatitis C virus [4]): inactive
- inhibition (Hepatitis C virus [5]): Active
- Ki [6]: 0.4 nM
- IC50 [7]: < 13 nM
